Assay results as given in the array DNA melting data of Ke et al. (doi:10.1101/2024.01.08.574731).

Key:
[1] = folding enthalpy; higher = less favourable; fluorescence melt of hairpins on a sequencing array, two-state fit; settings: sodium 0.088 M
Procedure, shortened: (§1)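 With Cy3 and quencher oligos annealed, library hairpins on a sequenced MiSeq flow cell were imaged for Cy3 fluorescence in 50 mM Na-HEPES pH 8.0, 25 mM NaCl, in 2.5 °C steps up to 60 °C. Melting temperature and folding enthalpy were derived from bootstrapped two-state fits of signals normalised to pre-quench Cy3 and to control constructs. Four replicates were combined by inverse variance, with fitted temperatures raised by 9.35 °C to match UV melts.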

[2] = melting temperature; fluorescence melt of hairpins on a sequencing array, two-state fit, raised by 9.35 °C to match UV melts; settings: sodium 0.088 M
Procedure, shortened: as §1

Row | Sequence | folding enthalpy [1] | Tm [2]
1 | GATCATTAGATGATC ((((((...)))))) | -29.2 kcal/mol | 44.4 °C
2 | GATCATTAGCATGATC ((((((....)))))) | -32.6 kcal/mol | 44.2 °C
3 | GATCATTATGATGATC ((((((....)))))) | -43.7 kcal/mol | 48.6 °C
4 | GATCATTCATATGATC ((((((....)))))) | -38.8 kcal/mol | 48 °C
5 | GATCATTCCAATGATC ((((((....)))))) | -33.9 kcal/mol | 50.4 °C
6 | GATCATTCCATGATC ((((((...)))))) | -39.4 kcal/mol | 51 °C
7 | GATCATTGAATGATC ((((((...)))))) | -35.9 kcal/mol | 44.4 °C
8 | GATCATTGATATGATC ((((((....)))))) | -28 kcal/mol | 45.5 °C
9 | GATCATTGTGATGATC ((((((....)))))) | -43.4 kcal/mol | 51 °C
10 | GATCATTGTTATGATC ((((((....)))))) | -37 kcal/mol | 47.3 °C
11 | GATCATTTTATGATC ((((((...)))))) | -30.4 kcal/mol | 51.4 °C
12 | GATCCAAATGTGGATC ((((((....)))))) | -33.8 kcal/mol | 48.5 °C
13 | GATCCAACATGGATC ((((((...)))))) | -33.7 kcal/mol | 50.4 °C
14 | GATCCAACCGTGGATC ((((((....)))))) | -30.3 kcal/mol | 49.8 °C
15 | GATCCAACCTGGATC ((((((...)))))) | -31 kcal/mol | 50.4 °C
16 | GATCCAACCTTGGATC ((((((....)))))) | -51.5 kcal/mol | 51.5 °C
17 | GATCCAACGATGGATC ((((((....)))))) | -34 kcal/mol | 48.1 °C
18 | GATCCAACTTGGATC ((((((...)))))) | -29 kcal/mol | 51.2 °C
19 | GATCCAAGCCTGGATC ((((((....)))))) | -40 kcal/mol | 50.6 °C
20 | GATCCAAGCTGGATC ((((((...)))))) | -28.8 kcal/mol | 50.5 °C
21 | GATCCAAGCTTGGATC ((((((....)))))) | -54.6 kcal/mol | 54.8 °C
22 | GATCCAAGGATGGATC ((((((....)))))) | -27.5 kcal/mol | 47.8 °C
23 | GATCCAATAGTGGATC ((((((....)))))) | -30.8 kcal/mol | 46.6 °C
24 | GATCCAATCGTGGATC ((((((....)))))) | -38.5 kcal/mol | 49 °C

Row | Sequence | folding enthalpy [1] | Tm [2]
25 | GATCCAATTATGGATC ((((((....)))))) | -36.5 kcal/mol | 50.4 °C
26 | GATCCAATTGTGGATC ((((((....)))))) | -32.7 kcal/mol | 49.6 °C
27 | GATCCACCAATGGATC ((((((....)))))) | -36.4 kcal/mol | 48.5 °C
28 | GATCCACCATGGATC ((((((...)))))) | -37.4 kcal/mol | 49.7 °C
29 | GATCCACGCGTGGATC ((((((....)))))) | -49.9 kcal/mol | 64.4 °C
30 | GATCCACGCTTGGATC ((((((....)))))) | -38.4 kcal/mol | 52.5 °C
31 | GATCCACGGTTGGATC ((((((....)))))) | -37.7 kcal/mol | 48.9 °C
32 | GATCCACGTATGGATC ((((((....)))))) | -31.8 kcal/mol | 51.6 °C
33 | GATCCAGACTTGGATC ((((((....)))))) | -35 kcal/mol | 56.1 °C
34 | GATCCAGCACTGGATC ((((((....)))))) | -37.6 kcal/mol | 56 °C
35 | GATCCAGCATGGATC ((((((...)))))) | -45.4 kcal/mol | 61.1 °C
36 | GATCCAGCCTGGATC ((((((...)))))) | -34 kcal/mol | 52.2 °C
37 | GATCCAGCCTTGGATC ((((((....)))))) | -37.2 kcal/mol | 53.5 °C
38 | GATCCAGCTTTGGATC ((((((....)))))) | -32.1 kcal/mol | 51.5 °C
39 | GATCCAGGAAACTGGACC (.(((((....))))).) | -15.9 kcal/mol | 39.1 °C
40 | GATCCAGGAAACTGGATC (((((((....))))))) | -38.1 kcal/mol | 60.9 °C
41 | GATCCAGGAGTGGATC ((((((....)))))) | -36.7 kcal/mol | 52.5 °C
42 | GATCCAGGATTGGATC ((((((....)))))) | -39.9 kcal/mol | 55.1 °C
43 | GATCCAGGCTGGATC ((((((...)))))) | -46.7 kcal/mol | 53 °C
44 | GATCCAGGGGTGGATC ((((((....)))))) | -28.1 kcal/mol | 50.4 °C
45 | GATCCAGTAGTGGATC ((((((....)))))) | -32 kcal/mol | 54.2 °C
46 | GATCCAGTATTGGATC ((((((....)))))) | -41.8 kcal/mol | 57.4 °C
47 | GATCCAGTGGTGGATC ((((((....)))))) | -34.6 kcal/mol | 50.4 °C
48 | GATCCATAAATGGATC ((((((....)))))) | -47.5 kcal/mol | 50.3 °C

Row | Sequence | folding enthalpy [1] | Tm [2]
49 | GATCCATACCTGGATC ((((((....)))))) | -36.8 kcal/mol | 52.1 °C
50 | GATCCATATATGGATC ((((((....)))))) | -44.1 kcal/mol | 55 °C
51 | GATCCATATTTGGATC ((((((....)))))) | -36.9 kcal/mol | 53.6 °C
52 | GATCCATCACTGGATC ((((((....)))))) | -35.6 kcal/mol | 50.2 °C
53 | GATCCATCAGTGGATC ((((((....)))))) | -34.9 kcal/mol | 51.6 °C
54 | GATCCATCGATGGATC ((((((....)))))) | -47.8 kcal/mol | 55.2 °C
55 | GATCCATCTCTGGATC ((((((....)))))) | -39.6 kcal/mol | 50.4 °C
56 | GATCCATGAATGGATC ((((((....)))))) | -45.1 kcal/mol | 53.3 °C
57 | GATCCATGCATGGATC ((((((....)))))) | -42.5 kcal/mol | 58.8 °C
58 | GATCCATTATTGGATC ((((((....)))))) | -37.1 kcal/mol | 52.7 °C
59 | GATCCATTGCTGGATC ((((((....)))))) | -36.6 kcal/mol | 50.8 °C
60 | GATCCATTTTGGATC ((((((...)))))) | -33.5 kcal/mol | 53.6 °C
61 | GATCCCAAAGGGATC ((((((...)))))) | -35.4 kcal/mol | 65.5 °C
62 | GATCCCAAAGGGGATC ((((((....)))))) | -31.7 kcal/mol | 57.3 °C
63 | GATCCCAAATGGGATC ((((((....)))))) | -36.4 kcal/mol | 57.7 °C
64 | GATCCCAACAGGGATC ((((((....)))))) | -36 kcal/mol | 62.4 °C
65 | GATCCCAACTGGGATC ((((((....)))))) | -39.5 kcal/mol | 63.4 °C
66 | GATCCCAAGAGGGATC ((((((....)))))) | -33.9 kcal/mol | 60.8 °C
67 | GATCCCAAGCGGGATC ((((((....)))))) | -32.5 kcal/mol | 60.6 °C
68 | GATCCCAATGGGGATC ((((((....)))))) | -33.2 kcal/mol | 60.7 °C
69 | GATCCCACCAGGGATC ((((((....)))))) | -41.8 kcal/mol | 61.4 °C
70 | GATCCCACCGGGATC ((((((...)))))) | -28.9 kcal/mol | 66.7 °C
71 | GATCCCACGCGGGATC ((((((....)))))) | -30.7 kcal/mol | 63.3 °C
72 | GATCCCACGGGGGATC ((((((....)))))) | -35.8 kcal/mol | 61.3 °C
